The source made the active and inactive calls. The calls are words filed in the database; no cut-off is given here.
Legend:
[1] = Selectivity index, ratio of IC50 for HEK293 cells to IC50 for chloroquine-sensitive Plasmodium falciparum 3D7; format: toxicity; details: human; read-out: Ratio IC50
[2] = Selectivity index, ratio of IC50 for HEK293 cells to IC50 for chloroquine-resistant Plasmodium falciparum Dd2; format: toxicity; details: human; read-out: Ratio IC50
Plasmodium falciparum [3] = assay: Antimalarial activity against chloroquine-sensitive Plasmodium falciparum 3D7 at 10 uM after 72 hrs by DAPI staining based fluorescence assay; format: functional, organism-based
Plasmodium falciparum [4] = assay: Antimalarial activity against chloroquine-resistant Plasmodium falciparum Dd2 at 10 uM after 72 hrs by DAPI staining based fluorescence assay; format: functional, organism-based
Plasmodium falciparum [5] = assay: Antimalarial activity against chloroquine-sensitive Plasmodium falciparum 3D7 after 72 hrs by DAPI staining based fluorescence assay; format: functional, organism-based; details: 3D7, 72 h
Plasmodium falciparum [6] = assay: Antimalarial activity against chloroquine-resistant Plasmodium falciparum Dd2 after 72 hrs by DAPI staining based fluorescence assay; format: functional, organism-based; details: Dd2, 72 h
[7] = Cytotoxicity against HEK293 cells assessed as inhibition of cell growth at 80 uM after 72 hrs by alamar blue assay relative to control; format: cell-based; details: human, read-out: GI
Summary of the method: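 HEK293 human embryonic kidney cells; the reported value is the average percent inhibition measured at 80 μM.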

HEK293 = assay: Cytotoxicity against HEK293 cells assessed as inhibition of cell growth at 10 uM after 72 hrs by alamar blue assay; format: cell-based; details: human, hek293, 72 h

Compound COc1ccc(C[C@H](N)C(=O)N[C@H]2[C@@H](O)[C@H](n3cnc4c(N(C)C)ncnc43)O[C@@H]2CO)cc1 [PUROMYCIN] has a selectivity ratio [1] of 9 and a selectivity ratio [2] of 10.5.

With COc1cc(C)c2ncc(CCC=C(C)C)c3c2c1[C@H](C)CC3 the Activity (Plasmodium falciparum [3]) was “inactive” and the Activity (Plasmodium falciparum [4]) was “inactive”.

In the case of CC(C)=CCCc1cnc2c(C)cc(O)c3c2c1CC[C@H]3C, the IC50 (Plasmodium falciparum [5]) is reported as 7.7 µM, the IC50 (Plasmodium falciparum [6]) is reported as 17.2 µM and the inhibition at 72 h, 80 µM [7] is reported as 62%. It also gave a selectivity ratio [1] of 5.2 and a selectivity ratio [2] of 2.3.

In the case of C[C@H]1[C@H](OC(=O)CCC(=O)O)O[C@@H]2O[C@@]3(C)CC[C@H]4[C@H](C)CC[C@@H]1[C@@]24OO3 [ARTESUNATE], the IC50 (Plasmodium falciparum [6]) is reported as 0.001 µM, the selectivity ratio [1] is reported as 11600 and the selectivity ratio [2] is reported as 10000.

For CCN(CC)CCCC(C)Nc1ccnc2cc(Cl)ccc12 (stereo not drawn) [CHLOROQUINE], the “growth inhibition (GI)” value (HEK293) was “Not Active”.

— ChEMBL document CHEMBL4251685, “Microthecaline A, a Quinoline Serrulatane Alkaloid from the Roots of the Australian Desert Plant Eremophila microtheca” (J Nat Prod, 2018)
